What is called IC50 is the concentration needed to halve the response being measured. The inhibition is the percentage by which the read-out fell short of the control. Low readings indicate a response near the control, high ones a response far below the control.

Test [1] has as its system A549. Briefly: Cytotoxicity against human A549 cells after 72 hrs by MTT assay. The format is functional, cell-based. The following applies: A549, 72 h. Put shortly: (§1)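 Cells grown in RPMI-1640 with 10% FBS, 2 mM L-glutamine and gentamicin. Seeded at 1×10^4 cells/well and allowed to attach overnight at 37 °C, 5% CO2. Compounds dissolved in DMSO and diluted into FBS-free medium, tested at 5×10^-5, 10^-5, 10^-6 and 10^-7 M. After 72 h, MTT added for 3 h at 37 °C. Formazan dissolved in DMSO and OD read at 590 nm. Viability expressed versus untreated controls, triplicates. IC50 determined graphically; melphalan as positive control.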
A general note: Formazan colour is commonly taken as a measure of viable cells.

Test [2] deals with SK-OV-3. Briefly: Cytotoxicity against human Scov3 cells after 72 hrs by MTT assay. Format: functional, cell-based. Conditions: SK-OV-3, 72 h. Put shortly: as §1
A short description of test [3]: Cytotoxicity against human Caov3 cells after 72 hrs by MTT assay. Format: functional, cell-based. Conditions: Caov-3, 72 h. A digest of the protocol: as §1
Test [4] relates to PC-3. The test is described as follows: Cytotoxicity against human PC3 cells after 72 hrs by MTT assay. Conditions: PC-3, 72 h. The format is functional, cell-based. Put shortly: as §1
In test [5] the test system is A549. The test is described as follows: Cytotoxicity against human A549 cells at 50 uM after 72 hrs by MTT assay. Format: functional. The following applies: A549, 72 h.
Test [6] has as its system PC-3. The test is described as follows: Cytotoxicity against human PC3 cells at 50 uM after 72 hrs by MTT assay. Format: functional. The following applies: PC-3, 72 h.
A short description of test [7]: Cytotoxicity against human Caov3 cells at 50 uM after 72 hrs by MTT assay. Format: functional. Conditions: Caov-3, 72 h.
Test [8] deals with SK-OV-3. Briefly: Cytotoxicity against human Scov3 cells at 50 uM after 72 hrs by MTT assay. The format is functional. Conditions: SK-OV-3, 72 h.

Take `CCOP(=O)(CCN1C/C(=C\c2ccc(F)cc2)C(=O)/C(=C/c2ccc(F)cc2)C1)OCC`: the IC50 in the test on A549 [1] came out at 1020 nM; in the test on SK-OV-3 [2] it was 1640 nM; in test [3] it was 10 µM; in the test with PC-3 [4], 4010 nM.
Take `CCOP(=O)(CCN1C/C(=C\c2ccc(N(C)C)cc2)C(=O)/C(=C/c2ccc(N(C)C)cc2)C1)OCC`: the inhibition at 50 µM (in the test on A549 [5]; in the test on PC-3 [6]; in test [7]; with SK-OV-3 [8]) was under 50% each time.
On to `CCOP(=O)(CN1C/C(=C\c2ccc(N(C)C)cc2)C(=O)/C(=C/c2ccc(N(C)C)cc2)C1)OCC`, for which the inhibition at 50 µM (in the test on A549 [5]; in test [7]; in the test on SK-OV-3 [8]) was under 50% each time. This molecule also gave an IC50 with PC-3 [4] of 30000 nM.
`CCOP(=O)(CN1C/C(=C\c2ccc([N+](=O)[O-])cc2)C(=O)/C(=C/c2ccc([N+](=O)[O-])cc2)C1)OCC`: the IC50 in the test on A549 [1] was 1000 nM; with SK-OV-3 [2], 1520 nM; in test [3] it was 5.03 µM; in the test with PC-3 [4] it was 1400 nM.
Consider `CCOP(=O)(CCCN1C/C(=C\c2ccc(N(C)C)cc2)C(=O)/C(=C/c2ccc(N(C)C)cc2)C1)OCC`, for which the inhibition at 50 µM (in the test on A549 [5]; with PC-3 [6]; in test [7]; in the test with SK-OV-3 [8]) was under 50% in each case.
Turning to `CCOP(=O)(CN1C/C(=C\c2ccc(F)cc2)C(=O)/C(=C/c2ccc(F)cc2)C1)OCC`, the IC50 with A549 [1] came out at 8050 nM; in the test with SK-OV-3 [2], 2100 nM; in test [3] it was 10.2 µM; in the test with PC-3 [4], 3000 nM.
Consider `CCOP(=O)(CCCCN1C/C(=C\c2ccc(N(C)C)cc2)C(=O)/C(=C/c2ccc(N(C)C)cc2)C1)OCC`, for which the inhibition at 50 µM (with A549 [5]; in the test with PC-3 [6]; in test [7]; in the test on SK-OV-3 [8]) was under 50% in each case.
Consider `CCOP(=O)(CCCN1C/C(=C\c2ccc(F)cc2)C(=O)/C(=C/c2ccc(F)cc2)C1)OCC`, for which the IC50 in the test on A549 [1] came to 9070 nM; in the test with SK-OV-3 [2], 2800 nM; in test [3] it was 8.5 µM; in the test with PC-3 [4], 1820 nM.
As for `O=C1/C(=C/c2ccc([N+](=O)[O-])cc2)CNC/C1=C\c1ccc([N+](=O)[O-])cc1`, the IC50 with A549 [1] was 400 nM; in the test with SK-OV-3 [2], 2500 nM; in test [3], 1.03 µM; in the test with PC-3 [4], 1540 nM.
`CCOP(=O)(CCCN1C/C(=C\c2ccc([N+](=O)[O-])cc2)C(=O)/C(=C/c2ccc([N+](=O)[O-])cc2)C1)OCC`: the IC50 in the test on A549 [1] amounted to 7120 nM; in the test with SK-OV-3 [2] it was 900 nM; in test [3] it was 5.62 µM; with PC-3 [4] it was 710 nM.
With `O=C1/C(=C/c2ccc(F)cc2)CNC/C1=C\c1ccc(F)cc1`, the IC50 with A549 [1] stood at 800 nM; in the test on SK-OV-3 [2] it was 6500 nM; in the test with PC-3 [4] it was 6000 nM. Besides, the inhibition at 50 µM in test [7] was under 50%.
As to `CCOP(=O)(CCN1C/C(=C\c2ccc([N+](=O)[O-])cc2)C(=O)/C(=C/c2ccc([N+](=O)[O-])cc2)C1)OCC`, the IC50 in the test on A549 [1] was 1000 nM; with SK-OV-3 [2], 2010 nM; in test [3], 5.05 µM; in the test on PC-3 [4] it was 1320 nM.
In the case of `N[C@@H](Cc1ccc(N(CCCl)CCCl)cc1)C(=O)O` [MELPHALAN], the half-inhibitory concentration (IC50) stood at 50000 nM with A549 [1], 60000 nM with SK-OV-3 [2], 20 µM in test [3] and 70000 nM in the test on PC-3 [4].
Take `CN(C)c1ccc(/C=C2\CNC/C(=C\c3ccc(N(C)C)cc3)C2=O)cc1`: the IC50 with A549 [1] is 1400 nM; in the test on SK-OV-3 [2] it was 14000 nM; in the test with PC-3 [4] it was 15000 nM. In test [7], this molecule came in with an inhibition at 50 µM of under 50%.
For the molecule `CCOP(=O)(CCCCN1C/C(=C\c2ccc([N+](=O)[O-])cc2)C(=O)/C(=C/c2ccc([N+](=O)[O-])cc2)C1)OCC`, the 50% inhibitory concentration (IC50) was 3000 nM with A549 [1], 4100 nM in the test with SK-OV-3 [2], 1.01 µM in test [3] and 1200 nM in the test with PC-3 [4].

The values are drawn from ChEMBL document CHEMBL1137740, “Design, cytotoxic and fluorescent properties of novel N-phosphorylalkyl substituted E,E-3,5-bis(arylidene)piperid-4-ones” (Eur J Med Chem, 2009).
